Test results as given in ChEMBL document CHEMBL1134233, “Synthesis of phenylglycine derivatives as potent and selective antagonists of group III metabotropic glutamate receptors” (2001).

Experiments:
[1] = Antagonist activity at Group I Metabotropic glutamate receptor in rat spinal cord; Not effective at 1 mM; format: functional
[2] = Antagonist activity at Group II Metabotropic glutamate receptor in rat spinal cord; format: functional
How it was run: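 Neonatal rat spinal cord preparation. Concentration–response curves to (1S,3S)-ACPD or (2R,4R)-APDC were built with and without antagonist to give an apparent K_D. For weak antagonists, a single antagonist concentration was tested against a single agonist-induced response in triplicate and reported as % antagonism.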

[3] = Antagonist activity at Group III Metabotropic glutamate receptor in rat spinal cord; format: functional
How it was run: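 Neonatal rat spinal cord preparation. Concentration–response curves to the group III agonist (S)-AP4 were constructed with and without the antagonist, and an apparent KD was derived from the curve shift.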

[4] = Antagonist activity at Group I Metabotropic glutamate receptor in rat spinal cord; format: functional
[5] = Antagonist activity at Group III Metabotropic glutamate receptor in rat spinal cord in the presence of (S)AP4 at 100 uM as agonist challenge; format: functional
How it was run: (§1)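 Neonatal rat spinal cord, one-point assay run in triplicate. A single antagonist concentration was tested against a single agonist-evoked response, expressed as percent antagonism. The agonist was (2R,4R)-APDC for group II and (S)-AP4 for group III.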

[6] = Antagonist activity at Group I Metabotropic glutamate receptor in rat spinal cord in the presence of (1S,3R)APCD at 1 mM as agonist challenge
[7] = Antagonist activity at Group III Metabotropic glutamate receptor in rat spinal cord; Not effective at 1 mM; format: functional
[8] = Antagonist activity at Group III Metabotropic glutamate receptor in rat spinal cord; Not effective at 50 uM; format: functional
[9] = Antagonist activity at Group II Metabotropic glutamate receptor in rat spinal cord in the presence of (2R,4R)APDC at 1 uM as agonist challenge; format: functional; how it was run: as §1

SMILES	KDs [2] [µM]	KDs [3] [µM]	other results
CC(N)(C(=O)O)c1ccc(P(=O)(O)O)cc1 (centres undefined)	113	9.2	KDs [1]: No effect
CC(N)(C(=O)O)c1ccc(C(=O)O)cc1 (centres undefined)	479	227	KDs [4]: 144 µM
CCOP(=O)(O)c1ccc(C(C)(N)C(=O)O)cc1OC (centres undefined)	–	–	KDs [5]: 13 µM
NC(C(=O)O)(c1ccc(P(=O)(O)O)cc1)C1CC1 (centres undefined)	53	1.7	Inhibition [6]: 70%
CC(N)(C(=O)O)c1ccc(P(=O)(O)O)c(Cl)c1 (centres undefined)	726	6.8	KDs [1]: No effect
CC(N)(C(=O)O)c1cccc(CP(=O)(O)O)c1 (centres undefined)	–	–	KDs [7]: No effect
COc1cc(C(N)(C(=O)O)C2CC2)ccc1P(=O)(O)O (centres undefined)	–	–	KDs [8]: No effect
COc1cc(C(C)(N)C(=O)O)ccc1P(=O)(O)O (centres undefined)	–	–	KDs [9]: 51 µM; KDs [5]: 4.8 µM
Cc1cc(P(=O)(O)O)ccc1C(C)(N)C(=O)O (centres undefined)	–	180	–
Cc1cc(C(C)(N)C(=O)O)ccc1P(=O)(O)O (centres undefined)	–	5.5	–
